Here are results for three molecules from ChEMBL document CHEMBL4364242, “Novel cationic bis(acylhydrazones) as modulators of Epstein-Barr virus immune evasion acting through disruption of interaction between nucleolin and G-quadruplexes of EBNA1 mRNA” (Eur J Med Chem, 2019).

Each structure is given as a SMILES string. Active and inactive are the calls of the source. The calls are words filed in the database; no cut-off is given here.

The nature of data set [1]: Growth inhibition of human MUTU-I cells incubated for 24 hrs by MTT assay. A digest of the protocol: (§1)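 Mutu-1 EBV-positive Burkitt lymphoma cells, about 30,000 per well, treated with compound (0.5–100 μM) or DMSO for 24 or 48 h. MTT (5 mg/mL) added for 4 h, formazan dissolved in isopropanol/0.1 N HCl/10% Triton X-100, absorbance at 540 nm; viability expressed versus DMSO.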
A general note: Tetrazolium assays rely on reduction of a dye to a coloured formazan, in cell work by metabolically active cells.

Data set [2] in a line: Growth inhibition of human MUTU-I cells incubated for 48 hrs by MTT assay. A digest of the protocol:
as §1

In data set [3] the test system is NCI-H1299. Put plainly: Immunostimulatory activity in human H1299 cells transfected with murine MHC class I Kb and 235GAr-OVA cocultured with mouse CD8+ T-cells assessed as increase in IL-2 level at 10 uM incubated for 3 days by ELISA. It is filed as functional. A digest of the protocol: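 Kb/235GAr-OVA co-transfected H1299 cells, exposed to compound for 40 h, then 10^5 cells incubated 3 days at 37 °C with 4×10^5 OT-I CD8+ T cells. Supernatant IL-2 quantified by ELISA.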

In data set [4] the test system is human gammaherpesvirus 4. Description: Binding affinity to EB virus F-g4-EBNA1 mRNA assessed as increase in melting temperature at 1 uM by fluorescence method.
For a further data set, the species on record is Homo sapiens. Put plainly: Binding affinity to […] assessed as increase in melting temperature at 1 uM by fluorescence method. A digest of the protocol:
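F-25TAG-T telomeric DNA (5'-FAM/3'-TAMRA) melted with 1 μM ligand in K-100 buffer (10 mM LiAsO2Me2, 100 mM KCl, pH 7.3). Heating 25–95 °C at 0.5 °C/min. ΔTm derived from first-derivative Tm maxima relative to the no-ligand run.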

Data set [5] is described as follows: Binding affinity to […] (unknown origin) assessed as increase in melting temperature at 1 uM by fluorescence method. A digest of the protocol: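 Labeled F-myc22-T DNA (5'-FAM/3'-TAMRA) melted with 1 μM ligand in K-1 buffer (10 mM LiAsO2Me2, 1 mM KCl, 99 mM LiCl, pH 7.3). Ramp 0.5 °C/min from 25 to 95 °C. Tm taken from first-derivative maxima and ΔTm calculated versus ligand-free control.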

The nature of data set [6]: Displacement of TO from EB virus g4-EBNA1 mRNA measured after 5 mins by FID assay. On the set-up: species or system human gammaherpesvirus 4. A digest of the protocol:
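g4-EBNA1 RNA annealed 95 °C 5 min in K100 buffer (10 mM KAsO2Me2, 100 mM KCl, 1 mM EDTA, 1% DMSO), then mixed with TO; final 0.25 μM RNA and 0.5 μM TO, ligand 0–2.5 μM. Fluorescence read after 5 min shaking (485/520 nm), in duplicate. Displacement = 100×(1−F/F0); DC50 interpolated from the curve.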

Data set [7] has as its system human gammaherpesvirus 4. Put plainly: Binding affinity to EBNA1 G4-quadruplex in human H1299 cells assessed as EB virus EBNA1 expression at 10 uM incubated for 40 hrs by western blot analysis. It is filed as cell-based. A digest of the protocol:
(§2)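 H1299 cells in RPMI-1640 with 10% FBS at 37 °C, 5% CO2, transiently transfected with EBNA1 or EBNA1ΔGAr constructs, then treated with 10 μM compound (DMSO vehicle) for 40 h. Lysates taken 48 h post-transfection and western blotted with anti-EBNA1 (OT1X). Levels normalized to GAPDH; at least three repeats.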

The subject of data set [8] is human gammaherpesvirus 4. Put plainly: Binding affinity to EBNA1 G4-quadruplex in human H1299 cells assessed as EB virus EBNA1 deleted GAr expression at 10 uM incubated for 40 hrs by western blot analysis. It is filed as cell-based. A digest of the protocol: as §2
(A western blot detects proteins with antibodies after separation by electrophoresis.)

For data set [9], the system named is NCI-H1299. Put plainly: Effect on OVA expression in human H1299 cells at 10 uM incubated for 40 hrs by western blot analysis. It is filed as functional. On the set-up: unit not given here. A digest of the protocol:
(§3)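 OVA or 235GAr-OVA constructs transiently transfected into H1299 cells, followed by 40 h exposure to 10 μM compound or DMSO. Whole-cell lysates immunoblotted with rabbit anti-OVA; signal normalized to GAPDH. Experiments repeated at least three times.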

The subject of data set [10] is NCI-H1299. Description: Effect on 235Gar-OVA expression in human H1299 cells at 10 uM incubated for 40 hrs by western blot analysis. On the set-up: unit not given here. It is filed as functional. A digest of the protocol: as §3
Data set [11] can be described thus: Inhibition of native NCL/EB virus G4-EBNA1 mRNA interaction in human H1299 cells assessed as reduction in PLA signals per cell at 5 uM incubated for overnight by proximity ligation assay (reference value: 1.83 +/- 0.54). It is filed as cell-based.
Data set [12] is described as follows: Inhibition of recombinant NCL (unknown origin)/EB virusG4-EBNA1 mRNA interaction at 10 uM by RNA pull-down assay. A digest of the protocol:
(§4)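 Biotin-TEG RNA (g4-EBNA1 or non-G4 GM) folded in 10 mM Tris pH 7.5, 100 mM KCl, 0.1 mM EDTA (95 °C 5 min, cooled 2 °C/min), then bound to blocked streptavidin beads. 200 ng recombinant NCL added for 90 min at room temperature with 10 μM compound or DMSO. Beads washed up to 800 mM KCl; eluates western-blotted for NCL.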

A short description of data set [13]: Inhibition of recombinant NCL (unknown origin)/GM mRNA (unknown origin) interaction at 10 uM by RNA pull-down assay. A digest of the protocol:
as §4

In data set [14] the test system is NCI-H1299. Put plainly: Immunostimulatory activity in human H1299 cells transfected with murine MHC class I Kb and OVA cocultured with mouse CD8+ T-cells assessed as increase in IL-2 level at 5 or 10 uM incubated for 3 days by ELISA. It is filed as functional, cell-based. A digest of the protocol: (§5)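 H1299 cells co-transfected with mouse Kb and OVA or GAr-OVA, treated with 5 or 10 μM compound or DMSO. After 40 h, 10^5 cells co-cultured with 4×10^5 naive OT-I CD8+ T cells from female mouse lymph nodes, 37 °C, for 3 days. IL-2 in supernatant measured by ELISA.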
In general terms: ELISA stands for enzyme-linked immunosorbent assay.

The test system of data set [15] is NCI-H1299. Description: Effect on 235Gar-OVA expression in human H1299 cells incubated for 40 hrs by western blot analysis. It is filed as functional, cell-based. A digest of the protocol: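 235GAr-OVA-transfected H1299 cells treated 40 h with compound at 0, 7.5, 10 or 15 μM. Anti-OVA western blot with band intensities normalized to GAPDH.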
Data set [16] has as its system NCI-H1299. Description: Immunostimulatory activity in human H1299 cells transfected with murine MHC class I Kb and 235GAr-OVA cocultured with mouse CD8+ T-cells assessed as increase in IL-2 level at 5 or 10 uM incubated for 3 days by ELISA. It is filed as functional. A digest of the protocol:
as §5

Data set [17] can be described thus: Inhibition of human NCL/EB virus G4-EBNA1 mRNA interaction in human MUTU-I cells assessed as reduction in PLA signals per cell at 5 uM incubated for […] by proximity ligation assay (reference value: 1.68 +/- 0.44). It is filed as cell-based. A digest of the protocol:
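Mutu-1 cells carrying endogenous EBNA1 treated 36 h with 5 μM compound or DMSO. Processed by EBNA1 mRNA in situ hybridization combined with an anti-nucleolin PLA; nuclear PLA dots per cell counted across two biological replicates, ≥200 cells per sample.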

The test system of data set [18] is NCI-H1299. Put plainly: Cytotoxicity against OVA-over expressing human H1299 cells at 10 uM incubated for 40 hrs. It is filed as cell-based. The conditions noted are these: nci-h1299, 40 h.
Data set [19] deals with NCI-H1299. Put plainly: Cytotoxicity against 235Gar-OVA-over expressing human H1299 cells at 10 uM incubated for 40 hrs. It is filed as cell-based. The conditions noted are these: nci-h1299, 40 h.

As usually defined, the GI50 is the concentration giving 50% growth inhibition. What is called ΔTm is the change in melting temperature against a reference sample. For orientation: IC50 means the concentration needed to halve the response being measured. On to `C[n+]1ccc(/C=N/NC(=O)c2cccc(C(=O)N/N=C/c3cc[n+](C)c4ccccc34)n2)c2ccccc21.[I-].[I-]`, for which, in data set [1], the concentration for 50% growth inhibition (GI50) at 24 h is greater than 100 µM. Moreover, in data set [2], the concentration for 50% growth inhibition (GI50) at 48 h is no less than 100 µM. Besides, the “fold change (FC)” value in the data set on NCI-H1299 [3] is greater than 2; in data set [12], 10. The result in the data set on human gammaherpesvirus 4 [4] and with human gammaherpesvirus 4 [7] was Active. The ΔTm (in the data set listed under Homo sapiens; in [5]) was 15 to 30 °C throughout. The IC50 in data set [6] was 260 nM. In addition, the outcome in the data set on human gammaherpesvirus 4 [8] and in the data set on NCI-H1299 [14] was inactive. Also, the Activity was 101 in the data set with NCI-H1299 [9], 162 in the data set with NCI-H1299 [10], 0.27 in [11] and “Dose-dependent effect” in the data set with NCI-H1299 [15]. In addition, the inhibition result in [13] was “inactive”.

The molecule `C[n+]1ccc(/C=N/NC(=O)c2ccc3ccc4ccc(C(=O)N/N=C/c5cc[n+](C)c6ccccc56)nc4c3n2)c2ccccc21.[I-].[I-]` registered a GI50 at 24 h in [1] of 50 to 100 µM. In data set [2], this molecule registered a GI50 at 48 h of 20 µM. For the same molecule, the “fold change (FC)” value in the data set on NCI-H1299 [16] was greater than 2; in data set [12] it was 10. Moreover, the shift in melting temperature (ΔTm) in the data set on human gammaherpesvirus 4 [4] lay in the range of 20 to 30 °C; in the data set listed under Homo sapiens, 15 to 30 °C; in data set [5] it was 15 to 30 °C. For the same molecule, the half-maximal inhibitory concentration (IC50) in data set [6] is 300 nM. Besides, the outcome with human gammaherpesvirus 4 [7] was Active. Further, the outcome in the data set on human gammaherpesvirus 4 [8] and with NCI-H1299 [14] was inactive. In addition, the Activity in the data set on NCI-H1299 [9] was 96; with NCI-H1299 [10], 189; in data set [11], 0.4; in data set [17], 0.59; with NCI-H1299 [15], “Dose-dependent effect”. Besides, the inhibition entry in data set [13] was “inactive”.

Take `O=C(N/N=C/c1ccc2c(ccc[n+]2Cc2ccccc2)c1)c1cccc(C(=O)N/N=C/c2ccc3c(ccc[n+]3Cc3ccccc3)c2)n1.[Br-].[Br-]`: the result with human gammaherpesvirus 4 [4], in the data set with human gammaherpesvirus 4 [7] and in the data set on human gammaherpesvirus 4 [8] was Active. The shift in melting temperature (ΔTm) (in the data set filed under Homo sapiens; in data set [5]) was 15 to 30 °C each time. For the same molecule, the 50% inhibitory concentration (IC50) in data set [6] worked out at 720 nM. In addition, the Activity in the data set on NCI-H1299 [9] was 70; in the data set on NCI-H1299 [10], 58; with NCI-H1299 [18], “Toxic”; with NCI-H1299 [19] it was “Toxic”.
